Rows were chosen to be rich in hits. Some 2.2% of all compounds tested hit in one or more screens of this group.
Yeast superoxide = lowers age-related superoxide in aged yeast cells | S. cerevisiae aged cells, superoxide DHE fluorescence; stronger effect = lower value | superoxide response (% of plate mean), % at 10 µM | 330,000 compounds, 0.18% hits | AID 2690;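 active means superoxide response under a set limit, about three screen SD below normal, cut at about 65% in these data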;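 further: yeast aged for seven days with compound at 30 °C before DHE staining; 100% = average MFI of all compound-treated wells on the plate with controls excluded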
rRNA inh HTS = selective bacterial rRNA inhibition in E. coli; E. coli WT GFP vs humanized-ribosome RFP mutants, fluorescence, 24 h; stronger effect = lower value; DMSO median 0, no signal -100; GFP signal change (wild-type ribosome), % (concentration not given with the values); 350,000 compounds, 1.6% hits; AID 720706;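 active means significant combined selectivity score with lowered wild-type GFP, culture density cut under 30%, mutant RFP and density less affected; inactive means any of these conditions unmet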
PglD inh = inhibitors of Campylobacter jejuni PglD acetyltransferase. purified PglD enzyme, DTNB colorimetric CoA detection. AID 602405. 360,000 compounds, 0.098% hits. inhibition, % at 12.5 µM; in the data active means inhibition above about 16%, passing the limit was not always enough
SUMO Mot1 rescue = blocks SUMOylation pathway, rescuing yeast Mot1-301 growth; AID 2716; 320,000 compounds, 1% hits; S. cerevisiae Mot1-301 growth rescue, ATP luminescence, 38.5C; percent above DMSO median, 100 means doubled; growth rescue, % at 18.8 µM;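 active means every valid replicate shows activation above 250% relative to neutral control wells; inactive means the rest, any valid replicate at or below 250%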;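 further: OY570 slx delta 5 strain wells were the positive control but not used for scaling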
Cneo AK release = Cryptococcus neoformans lysis via adenylate kinase release. AID 651654. 360,000 compounds, 0.2% hits. C. neoformans lysis, adenylate kinase release luminescence, 4 h; normalised: neutral wells 0, clomiphene wells 100. lysis activity, % at 15 µM;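 active means mean lysis activity across replicates of at least 80%, whatever share of replicates individually reach that level; inactive means mean lysis activity below 80%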
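Signal: Adenylate kinase release luminescence | Assay system: Log-phase Cryptococcus neoformans yeast cells | Input: Cells at 5 × 10^6 per mL | Buffer or medium: Fresh YPD growth medium | Compound: Single dose | Schedule: Static 4 h at 37 °C with compound, 1 h detection | Controls: Clomiphene | Read-out: Luminescence rise reflecting yeast cell lysis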
* hit, by the source's call; x = not tested or not shown.

SMILES	Yeast superoxide	rRNA inh HTS	PglD inh	SUMO Mot1 rescue	Cneo AK release
C[C@@H]1CCCCO[C@H](CN(C)CC2CCCCC2)[C@H](C)CN([C@H](C)CO)C(=O)c2cc(NC(=O)c3ccncc3)ccc2O1	x	1	11	x	5
CCOc1ccc2nc(SCC(=O)Nc3cccc(S(=O)(=O)NC4=NCCCCC4)c3)[nH]c2c1	91	-27*	-6	10	-5
Cn1c(SCc2ccccc2)nc(C(F)(F)F)cc1=O	103	-23*	x	4	x
O=C(O)C(F)=C1c2ccccc2-c2ccccc21	105	-30*	1	3	-1
O=C(C[C@@H]1C=C[C@H](NS(=O)(=O)c2ccc(F)cc2)[C@H](CO)O1)NCCN1CCCCC1	x	3	0	x	-3
Cc1ccc(S(=O)(=O)NN2C(=O)/C(=C/c3ccc(F)cc3)SC2=S)cc1	104	9	-2	-4	0
COc1ccc2c3c([nH]c2c1)[C@@H](CO)N(Cc1nccs1)CC31CN(C(=O)C2CCCC2)C1	x	-4	x	x	x
COc1ccc(Cl)cc1NC(=O)C1CC(c2c(F)cccc2Cl)=NO1 (stereo not given)	96	-30*	-2	11	-4
C[C@@H]1CN([C@H](C)CO)C(=O)c2cc(NC(=O)Nc3ccc4c(c3)OCO4)ccc2O[C@@H](C)CCCCO[C@H]1CN(C)Cc1ccc(C(=O)O)cc1	x	3	-1	x	0
C/C(=N\O)C(=O)Nc1ccccc1	100	3	x	-6	x
COc1cc(C2C(C#N)=C(C)NC3=C2C(=O)CC(C)(C)C3)ccc1OCCO (stereo not given)	115	x	6	-2	0
C=CCNC(=S)N1CCc2c([nH]c3ccccc23)C1C (stereo not given)	110	-33*	-1	86	-5
C[C@@H]1CN([C@@H](C)CO)C(=O)c2cc(NC(=O)CCC(F)(F)F)ccc2O[C@H]1CN(C)CC1CCCCC1	x	-2	3	x	-11
C[C@@H]1CN([C@@H](C)CO)C(=O)c2cc(NC(=O)CCCN(C)C)ccc2O[C@H]1CN(C)Cc1ccc(Oc2ccccc2)cc1	x	-3	-2	x	-3
COCCCNCCOCCSc1ccc(Cl)cc1	99	9	1	279*	8
CCOc1ccc(NC(=S)NNC(=O)c2ccc(Br)cc2)cc1	107	-15*	x	-8	x
CCCc1cn(CC[C@H]2CC[C@H](NC(=O)C3CCOCC3)[C@@H](CO)O2)nn1	x	1	-4	x	53
COc1ccccc1/C=C1\SC(=S)N(CCC(=O)NCCCn2ccnc2)C1=O	93	-24*	2	-3	-1
CO[C@H]1CC[C@H]2CCN(C)C(=O)CC3(CCCCC3)CN(C)C(=O)c3cc(C#N)ccc3OC[C@H]1O2	x	-4	-2	x	1
COC(=O)Cn1c(=NC(=O)c2ccc(S(=O)(=O)N3CCOCC3)cc2)sc2cc(S(N)(=O)=O)ccc21	105	5	0	-14	-1
CC1Cc2ccccc2N1C(=O)c1ccc(N2CCCCC2)c([N+](=O)[O-])c1 (stereo not given)	98	-30*	-7	x	-2
COCc1nnc(NC(=O)CC(c2ccccc2)c2ccccc2)s1	110	x	x	4	x
COc1ccc(C(=O)NC(=S)NNC(=O)c2ccc3ccccc3n2)cc1	63*	-3	0	-8	4
O=C(c1cc2ccccc2o1)N1CCCCCC1	97	x	-2	195	1
N#CC(CCc1ccc([N+](=O)[O-])cc1)(CCc1ccc([N+](=O)[O-])cc1)C(N)=O	x	-19*	-2	x	3
SMILES	Yeast superoxide	rRNA inh HTS	PglD inh	SUMO Mot1 rescue	Cneo AK release
CCn1c(C)nc2cc(C(=O)N/N=C/c3ccc(OC)c(O)c3)ccc21	107	-23*	x	9	x
Cc1ccccc1C(=O)c1c[nH]c(C(=O)N2CCN(c3ccccc3F)CC2)c1	109	4	2	-10	0
CC(NCc1ccc(S(N)(=O)=O)cc1)C(=O)Nc1cc([N+](=O)[O-])ccc1Cl (stereo not given)	102	-21*	0	-10	1
O=C(Nc1ccc2c(c1)[C@H]1C[C@H](CC(=O)N3CCc4ccccc4C3)O[C@@H](CO)[C@H]1O2)c1ccc2c(c1)OCO2	x	-8	-2	x	2
CCN(CC(=O)Nc1ccccc1SC)Cc1nc2ccccc2c(=O)[nH]1	62*	-9	1	5	-6
O=c1cc(O)c(-c2ccc(Cl)cc2)c(Cl)[nH]1	99	-10	x	26	x
C/C=C/c1ccc([C@H]2[C@@H](C#N)N(S(=O)(=O)c3cccc(F)c3)[C@H]2CO)cc1	x	-6	4	x	91*
Oc1ccc(Br)cc1-c1cc(-c2ccccc2)n[nH]1	93	x	1	233	0
CO[C@H]1CC[C@H]2CCOc3ccc(C#N)cc3C(=O)N(C)C[C@@H](C)C(=O)N(C)C[C@@H]1O2	x	1	0	x	1
C[C@H](CO)N1C[C@H](C)[C@@H](CN(C)S(=O)(=O)c2ccc(Cl)cc2)Oc2c(NS(=O)(=O)c3ccc(F)cc3)cccc2C1=O	x	0	-1	x	127*
Cc1nn2c(SCC(=O)c3cccs3)cc(C(C)(C)C)nc2c1-c1ccccc1	101	-30*	x	-11	x
O=C1CC[C@@H](O)CCN1CC[C@H](Sc1ccc(Br)cc1)c1ccccc1	107	-41	-7	-17	0
Cc1noc(C)c1S(=O)(=O)Nc1ccc2c(c1)C(=O)N([C@@H](C)CO)C[C@H](C)[C@@H](CN(C)S(=O)(=O)c1ccc(Cl)cc1)OCCCC[C@@H](C)O2	x	3	-4	x	0
O=c1ccc2ccccc2c2ccccc12	x	-54	x	x	x
COc1cc(/C=N/NC(=O)c2[nH]nc3c2CCc2ccccc2-3)ccc1O	82	-20*	0	-23	-2
COc1ccc(CNC(=O)c2cccs2)cc1	118	x	-8	334*	2
CCOc1ccccc1C1C2=C(COC2=O)Nc2cc3c(cc21)OCO3 (stereo not given)	93	-24*	x	-5	x
O=C1C(=O)c2c(C(=O)c3ccccc3)coc2-c2ccccc21	110	-44*	-4	10	-3
COc1ccc(C#Cc2cnc3c(c2)C(=O)N([C@@H](C)CO)C[C@@H](C)[C@H](CN(C)C(=O)Nc2cccc(OC)c2)O3)cc1	x	-1	x	x	x

From PubChem
